Laboratory results taken from ChEMBL document CHEMBL2390943, “Synthesis and preliminary evaluation steroidal antiestrogen-geldanamycin conjugates” (Bioorg Med Chem Lett, 2013).
pIC50: −log10 of the molar value.

What was measured:
MCF7 [1] = experiment: Ratio of IC50 for estrogen receptor deficient human […] cells to IC50 for human MCF7 cells expressing estrogen receptor; format: functional
[2] = target: T1, Estrogen receptor (Homo sapiens) (UniProt P03372); experiment: Relative binding affinity to estrogen receptor-alpha (unknown origin)
T1 sequence (whole entry): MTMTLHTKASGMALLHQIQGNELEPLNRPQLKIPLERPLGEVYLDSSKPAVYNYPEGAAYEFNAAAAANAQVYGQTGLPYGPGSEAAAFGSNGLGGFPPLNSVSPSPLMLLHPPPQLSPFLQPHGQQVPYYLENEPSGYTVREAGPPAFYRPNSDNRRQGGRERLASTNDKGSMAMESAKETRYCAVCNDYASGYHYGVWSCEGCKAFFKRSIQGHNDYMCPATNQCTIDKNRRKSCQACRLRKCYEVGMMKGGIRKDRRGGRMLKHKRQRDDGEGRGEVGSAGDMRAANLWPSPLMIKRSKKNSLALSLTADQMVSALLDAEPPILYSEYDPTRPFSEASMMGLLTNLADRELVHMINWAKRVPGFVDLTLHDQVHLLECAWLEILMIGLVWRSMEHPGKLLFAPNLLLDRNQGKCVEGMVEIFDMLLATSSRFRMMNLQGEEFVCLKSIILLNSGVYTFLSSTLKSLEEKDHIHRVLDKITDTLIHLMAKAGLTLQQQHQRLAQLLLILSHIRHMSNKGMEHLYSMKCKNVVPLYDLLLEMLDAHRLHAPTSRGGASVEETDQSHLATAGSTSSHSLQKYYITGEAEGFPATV

MCF7 [3] = experiment: Antiproliferative activity against human MCF7 cells expressing estrogen receptor after 72 hrs; format: functional, cell-based; details: MCF7, 72 h
Method in brief: (§1)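 Proliferation inhibition was measured in MCF-7 (ER-expressing) and SKBr3 (ER-lacking) human breast cancer cells. IC50 was taken as the concentration giving 50% inhibition.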

SK-BR-3 = experiment: Antiproliferative activity against estrogen receptor deficient human SKBR3 cells after 72 hrs; format: functional, cell-based; details: SK-BR-3, 72 h; method in brief: as §1

Compound	Ratio IC50 (MCF7 [1])	RBA [2]	pIC50 (MCF7 [3])	pIC50 (SK-BR-3)
COc1cccc2c1C(=O)c1c(O)c3c(c(O)c1C2=O)C[C@@](O)(/C(CO)=N/NC(=O)c1ccc(OCCOCCOCCOCCOCc2cn(CCOCCOCCOCCN(C)CCOc4ccc([C@H]5C[C@]6(C)[C@@H](O)CC[C@H]6[C@@H]6CCc7cc(O)ccc7[C@H]65)cc4)nn2)cc1)C[C@@H]3O[C@H]1C[C@H](N)[C@H](O)[C@H](C)O1	7			
C#CCN(C)CCOc1ccc([C@H]2C[C@]3(C)[C@@H](O)CC[C@H]3[C@@H]3CCc4cc(O)ccc4[C@H]32)cc1		39%		
CO[C@@]12[C@H](COC(N)=O)C3=C(C(=O)C(C)=C(NCc4cn(CCOCCOCCOc5ccc([C@H]6C[C@]7(C)[C@@H](O)CC[C@H]7[C@@H]7CCc8cc(O)ccc8[C@H]76)cc5)nn4)C3=O)N1C[C@H]1[C@@H]2N1C (stereo not given in full)		7%		
CO[C@H]1/C=C\C=C(/C)C(=O)NC2=CC(=O)C(NCCCCCNC(=O)c3ccc(CC4CCCCc5c(nnn5CCOc5ccc([C@H]6C[C@]7(C)[C@@H](O)CC[C@H]7[C@@H]7CCc8cc(O)ccc8[C@H]76)cc5)C4(F)F)cc3)=C(C[C@@H](C)C[C@H](OC)[C@H](O)[C@@H](C)/C=C(\C)[C@@H]1OC(N)=O)C2=O (stereo in doubt)			4.82	
CO[C@H]1/C=C\C=C(/C)C(=O)NC2=CC(=O)C(NCCOCCOCCOCCc3cn(CN(C)CCOc4ccc([C@H]5C[C@]6(C)[C@@H](O)CC[C@H]6[C@@H]6CCc7cc(O)ccc7[C@H]65)cc4)nn3)=C(C[C@@H](C)C[C@H](OC)[C@H](O)[C@@H](C)/C=C(\C)[C@@H]1OC(N)=O)C2=O (stereo in doubt)			6.99	7.39
CO[C@H]1/C=C\C=C(/C)C(=O)NC2=CC(=O)C(NCc3cn(CCOc4ccc([C@H]5C[C@]6(C)[C@@H](O)CC[C@H]6[C@@H]6CCc7cc(O)ccc7[C@H]65)cc4)nn3)=C(C[C@@H](C)C[C@H](OC)[C@H](O)[C@@H](C)/C=C(\C)[C@@H]1OC(N)=O)C2=O (stereo in doubt)			5.94	6.15
COC1=C2C[C@@H](C)C[C@H](OC)[C@H](O)[C@@H](C)/C=C(\C)[C@H](OC(N)=O)[C@@H](OC)/C=C\C=C(/C)C(=O)NC(=CC1=O)C2=O [GELDANAMYCIN]			8.01	8.07
